Reference: ChEMBL document CHEMBL1156517, “Targeting thyroid hormone receptor-beta agonists to the liver reduces cholesterol and triglycerides and improves the therapeutic index” (Proc Natl Acad Sci U S A, 2007)
Activity calls are given as the source filed them. No cut-off for these calls is given here.

Legend:
Rattus norvegicus [1] = assay: Toxicity in Sprague-Dawley rat assessed as suppression of thyroid hormone axis measured by decrease in serum TSH level at 1000 mg/kg/day, po for 7 days relative to control; format: organism-based; parameters: route oral; conditions: in vivo, 168 h
Rattus norvegicus [2] = assay: Effect on type 1 iodothyronine deiodinase mRNA expression in po dosed Sprague-Dawley rat thyroid gland; format: functional, organism-based; conditions: TDE = time-dependent effect
Procedure, shortened: (§1)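 Killed 3, 8 and 24 h post-dose under 2.5% isoflurane. Pituitary and thyroid snap-frozen; liver, heart, soleus, spleen and kidney freeze-clamped. mRNA by quantitative real-time PCR, expressed as fold-change vs vehicle.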

Rattus norvegicus [3] = assay: Toxic cardiac effect on Sprague-Dawley rat assessed as increase in systolic aortic pressure at >= 0.065 mg/kg/day, po for 7 days; format: toxicity, organism-based; parameters: route oral; conditions: in vivo, 168 h
Procedure, shortened: (§2)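 Male SD rats (n = 6 per group) dosed daily by oral gavage for 7 days; vehicle group included. On day 7, rats anesthetized with isoflurane; catheter-tip transducer inserted into left ventricle via right carotid artery. LV pressure, LV dP/dt and heart rate (lead I ECG) recorded digitally. Systolic/diastolic aortic pressure taken by retracting catheter into proximal aorta.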

Rattus norvegicus [4] = assay: Toxicity in Sprague-Dawley rat assessed as suppression of thyroid hormone axis measured by decrease in TSH-beta mRNA level at 300 mg/kg/day, po for 7 days relative to control; format: organism-based; parameters: route oral; conditions: in vivo, 168 h
Mus musculus [5] = assay: Effect on hepatic LDLR mRNA level in wild-type C57BL/6 mouse at 0.5 mg/kg/day once daily for 7 days; format: functional
Rattus norvegicus [6] = assay: Toxicity in Sprague-Dawley rat assessed as suppression of thyroid hormone axis measured by decrease in TSH-beta mRNA level at 1000 mg/kg/day, po for 7 days relative to control; format: organism-based; parameters: route oral; conditions: in vivo, 168 h
Mus musculus [7] = assay: Decrease in cholesterol level in LDLR deficient C57BL/6 mouse at 5 mg/kg/day once daily for 7 days; format: functional, organism-based
Rattus norvegicus [8] = assay: Toxicity in Sprague-Dawley rat assessed as suppression of thyroid hormone axis measured by decrease in serum TSH level at 300 mg/kg/day, po for 7 days relative to control; format: organism-based; parameters: route oral; conditions: in vivo, 168 h
Rattus norvegicus [9] = assay: Effect on body weight in Sprague-Dawley rat at 650 ug/kg/day, sc after 8 days; format: functional
Rattus norvegicus [10] = assay: Effect on plasma insulin level in Sprague-Dawley rat at 650 ug/kg/day, sc after 8 days; format: functional
Rattus norvegicus [11] = assay: Toxicity in Sprague-Dawley rat assessed as suppression of thyroid hormone axis measured by decrease in serum TSH level at 3 mg/kg/day, po for 7 days relative to control; format: organism-based; parameters: route oral; conditions: in vivo, 168 h
Rattus norvegicus [12] = assay: Toxicity in Sprague-Dawley rat assessed as suppression of thyroid hormone axis measured by decrease in total 3,5,3',5'-tetraiodo-L-thyronine level at 1000 mg/kg/day, po for 7 days; format: organism-based; parameters: route oral; conditions: in vivo, 168 h
Rattus norvegicus [13] = assay: Effect on type 1 iodothyronine deiodinase mRNA expression in po dosed Sprague-Dawley rat kidney; format: functional, organism-based; conditions: TDE = time-dependent effect; procedure, shortened: as §1
Rattus norvegicus [14] = assay: Effect on type 1 iodothyronine deiodinase mRNA expression in po dosed Sprague-Dawley rat liver; format: functional, organism-based; conditions: TDE = time-dependent effect; procedure, shortened: as §1
Rattus norvegicus [15] = assay: Toxicity in Sprague-Dawley rat assessed as suppression of thyroid hormone axis measured by decrease in total 3,5,3',5'-tetraiodo-L-thyronine level at 30 mg/kg/day, po for 7 days; format: organism-based; parameters: route oral; conditions: in vivo, 168 h
Rattus norvegicus [16] = assay: Toxicity in Sprague-Dawley rat assessed as suppression of thyroid hormone axis measured by decrease in total […]-L-thyronine level at 300 mg/kg/day, po for 7 days; format: organism-based; parameters: route oral; conditions: in vivo, 168 h
Rattus norvegicus [17] = assay: Toxicity in Sprague-Dawley rat assessed as suppression of thyroid hormone axis measured by decrease in total […]-L-thyronine level at 30 mg/kg/day, po for 7 days; format: organism-based; parameters: route oral; conditions: in vivo, 168 h
Rattus norvegicus [18] = assay: Effect on type 1 iodothyronine deiodinase mRNA expression in po dosed Sprague-Dawley rat spleen; format: functional, organism-based; conditions: TDE = time-dependent effect; procedure, shortened: as §1
Mus musculus [19] = assay: Decrease in cholesterol level in LDLR deficient C57BL/6 mouse at 0.5 mg/kg/day once daily for 7 days; format: functional, organism-based
Rattus norvegicus [20] = assay: Toxic cardiac effect on Sprague-Dawley rat assessed as increase in heart rate at >= 0.065 mg/kg/day, po for 7 days; format: toxicity, organism-based; parameters: route oral; conditions: in vivo, 168 h; procedure, shortened: as §2
Rattus norvegicus [21] = assay: Toxicity in Sprague-Dawley rat assessed as suppression of thyroid hormone axis measured by decrease in total 3,5,3',5'-tetraiodo-L-thyronine level at 300 mg/kg/day, po for 7 days; format: organism-based; parameters: route oral; conditions: in vivo, 168 h
Rattus norvegicus [22] = assay: Effect on plasma fatty acid level in Sprague-Dawley rat at 650 ug/kg/day, sc after 8 days; format: functional
Mus musculus [23] = assay: Decrease in cholesterol level in wild-type C57BL/6 mouse at 0.5 mg/kg/day once daily for 7 days; format: functional, organism-based
Rattus norvegicus [24] = assay: Toxicity in Sprague-Dawley rat assessed as suppression of thyroid hormone axis measured by decrease in total 3,5,3',5'-tetraiodo-L-thyronine level at 3 mg/kg/day, po for 7 days; format: organism-based; parameters: route oral; conditions: in vivo, 168 h
Mus musculus [25] = assay: Decrease in cholesterol level in wild-type C57BL/6 mouse at 5 mg/kg/day once daily for 7 days; format: functional, organism-based
Rattus norvegicus [26] = assay: Toxic cardiac effect on Sprague-Dawley rat assessed as increase in first derivative of left ventricular pressure at >= 0.065 mg/kg/day, po for 7 days; format: toxicity, organism-based, Heart left ventricle; parameters: route oral; conditions: in vivo, 168 h; procedure, shortened: as §2
Mus musculus [27] = assay: Effect on hepatic LDLR mRNA level in LDLR deficient C57BL/6 mouse at 0.5 mg/kg/day once daily for 7 days; format: functional
Rattus norvegicus [28] = assay: Effect on SREBP-1c mRNA expression in po dosed Sprague-Dawley rat liver; format: functional, organism-based; conditions: TDE = time-dependent effect
Rattus norvegicus [29] = assay: Toxicity in Sprague-Dawley rat assessed as suppression of thyroid hormone axis measured by decrease in serum TSH level at 30 mg/kg/day, po for 7 days relative to control; format: organism-based; parameters: route oral; conditions: in vivo, 168 h
Rattus norvegicus [30] = assay: Toxicity in Sprague-Dawley rat assessed as suppression of thyroid hormone axis measured by decrease in TSH-beta mRNA level at 3 mg/kg/day, po for 7 days relative to control; format: organism-based; parameters: route oral; conditions: in vivo, 168 h
Rattus norvegicus [31] = assay: Effect on type 1 iodothyronine deiodinase mRNA expression in po dosed Sprague-Dawley rat heart; format: functional, organism-based; conditions: TDE = time-dependent effect; procedure, shortened: as §1
Rattus norvegicus [32] = assay: Effect on UCP3 mRNA expression in po dosed Sprague-Dawley rat muscle; format: functional, organism-based; conditions: Muscle tissue, TDE = time-dependent effect
Rattus norvegicus [33] = species: Rattus norvegicus; assay: Reduction in plasma cholesterol level in cholesterol fed Sprague-Dawley rat; format: functional
Rattus norvegicus [34] = assay: Toxicity in Sprague-Dawley rat assessed as suppression of thyroid hormone axis measured by decrease in total […]-L-thyronine level at 3 mg/kg/day, po for 7 days; format: organism-based; parameters: route oral; conditions: in vivo, 168 h
Rattus norvegicus [35] = assay: Toxicity in Sprague-Dawley rat assessed as suppression of thyroid hormone axis measured by decrease in TSH-beta mRNA level at 30 mg/kg/day, po for 7 days relative to control; format: organism-based; parameters: route oral; conditions: in vivo, 168 h
Rattus norvegicus [36] = assay: Effect on TSH-beta mRNA expression in po dosed Sprague-Dawley rat pituitary gland; format: functional, organism-based; conditions: TDE = time-dependent effect
Rattus norvegicus [37] = assay: Effect on type 1 iodothyronine deiodinase mRNA expression in po dosed Sprague-Dawley rat pituitary gland; format: functional, organism-based; conditions: TDE = time-dependent effect; procedure, shortened: as §1
Rattus norvegicus [38] = assay: Effect on LDLR mRNA expression in po dosed Sprague-Dawley rat liver; format: functional, organism-based; conditions: TDE = time-dependent effect
Rattus norvegicus [39] = assay: Effect on food intake in Sprague-Dawley rat at 650 ug/kg/day, sc after 8 days; format: functional
Rattus norvegicus [40] = assay: Effect on malic enzyme mRNA expression in po dosed Sprague-Dawley rat liver; format: functional, organism-based; conditions: TDE = time-dependent effect; procedure, shortened: as §1
Rattus norvegicus [41] = assay: Effect on MHCbeta mRNA expression in po dosed Sprague-Dawley rat heart; format: functional, organism-based; conditions: TDE = time-dependent effect
Rattus norvegicus [42] = assay: Effect on fasting blood glucose level in Sprague-Dawley rat at 650 ug/kg/day, sc after 8 days by oral glucose tolerance test; format: functional
Rattus norvegicus [43] = assay: Toxicity in Sprague-Dawley rat assessed as suppression of thyroid hormone axis measured by decrease in total […]-L-thyronine level at 1000 mg/kg/day, po for 7 days; format: organism-based; parameters: route oral; conditions: in vivo, 168 h

## N[C@@H](Cc1cc(I)c(Oc2ccc(O)c(I)c2)c(I)c1)C(=O)O [LIOTHYRONINE]
Rattus norvegicus [1]
  Activity: 0.001365
Rattus norvegicus [2]
  Activity: tde
Rattus norvegicus [3]
  Activity: Active
Rattus norvegicus [4]
  Activity: 0.0978
Mus musculus [5]
  Activity: -42.4%
Rattus norvegicus [6]
  Activity: 0.081
Mus musculus [7]
  Activity: inactive
Rattus norvegicus [8]
  Activity: 0.0031
Rattus norvegicus [9]
  Activity: 4.3 g
Rattus norvegicus [10]
  Activity: 0.334 ng/mL
Rattus norvegicus [11]
  Activity: 0.57
Rattus norvegicus [12]
  Activity: 8.4 ng/mL
Rattus norvegicus [13]
  Activity: tde
Rattus norvegicus [14]
  Activity: tde
Rattus norvegicus [15]
  Activity: 4.2 ng/mL
Rattus norvegicus [16]
  Activity: 4.06 ng/mL
Rattus norvegicus [17]
  Activity: 0.42 ng/mL
Rattus norvegicus [18]
  Activity: tde
Mus musculus [19]
  Activity: inactive
Rattus norvegicus [20]
  Activity: Active
Rattus norvegicus [21]
  Activity: 1.43 ng/mL
Rattus norvegicus [22]
  Activity: 0.937 mM
Mus musculus [23]
  Activity: Active
Rattus norvegicus [24]
  Activity: 37.3 ng/mL
Mus musculus [25]
  Activity: Active
Rattus norvegicus [26]
  Activity: Active
Mus musculus [27]
  Activity: 9.5%
Rattus norvegicus [28]
  Activity: tde
Rattus norvegicus [29]
  Activity: 0.0139
Rattus norvegicus [30]
  Activity: 0.93
Rattus norvegicus [31]
  Activity: tde
Rattus norvegicus [32]
  Activity: tde
Rattus norvegicus [33]
  ED50: 0.012 mg/kg
Rattus norvegicus [34]
  Activity: 0.49 ng/mL
Rattus norvegicus [35]
  Activity: 0.14
Rattus norvegicus [36]
  Activity: tde
Rattus norvegicus [37]
  Activity: tde
Rattus norvegicus [38]
  Activity: tde
Rattus norvegicus [39]
  Activity: 16.2%
Rattus norvegicus [40]
  Activity: tde
Rattus norvegicus [41]
  Activity: tde
Rattus norvegicus [42]
  Activity: 25 mg/dL
Rattus norvegicus [43]
  Activity: 16.45 ng/mL
